Assays:
Set-up in all cases: scale not given: the % may be the effect or the level left
[1] = Inhibition of elastase at 97.6 uM relative to control
Method in brief: (§1)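 Enzyme assays run per supplier catalogue protocols, substrates as printed: […], elastase N-succinyl-Ala-Ala-Ala-pNA. Test sample given in MeOH; control received 10 µL MeOH in its place. Activity relative to solvent-treated control, mean of five data points with standard error of the mean.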

[2] = Inhibition of chymotrypsin at 12.2 uM relative to control; method in brief: as §1
[3] = Inhibition of trypsin at 12.2 uM relative to control; method in brief: as §1
[4] = Inhibition of trypsin at 2.4 uM relative to control; method in brief: as §1
[5] = Inhibition of trypsin at 97.6 uM relative to control; method in brief: as §1
[6] = Inhibition of chymotrypsin at 97.6 uM relative to control; method in brief: as §1
[7] = Inhibition of elastase at 2.4 uM relative to control; method in brief: as §1
[8] = Inhibition of chymotrypsin at 2.4 uM relative to control; method in brief: as §1
[9] = Inhibition of elastase at 12.2 uM relative to control; method in brief: as §1

- Activity [1]: 29%
- Activity [2]: 6.6%
- Activity [3]: 5.6%
- Activity [4]: 3.1%
- Activity [5]: 5.9%
- Activity [6]: 4%
- Activity [7]: 22%
- Activity [8]: 3.7%
- Activity [9]: 27.6%
SMILES: COC(=O)c1oc2cc(O)c(O)cc2c1-c1c(C(=O)OC)oc2cc(O)c(O)cc12

Source: ChEMBL document CHEMBL1159309, “A prolyl endopeptidase-inhibiting benzofuran dimer from Polyozellus multiflex” (J Nat Prod, 2002)
